Measured values as given in ChEMBL document CHEMBL5385869, “Novel 4-aminoquinolines: Synthesis, inhibition of the Mycobacterium tuberculosis enoyl-acyl carrier protein reductase, antitubercular activity, SAR, and preclinical evaluation” (Eur J Med Chem, 2023).
In brackets after ≈: the same amount, converted by molar mass. Several values for one entry are separate records, joined by “and”; a condition that tells them apart may be missing. Identical values can stand only once. Activity calls are given as the source filed them. No cut-off for these calls is given here.

Tests used:
[1] = molecular target: T1, Enoyl-[acyl-carrier-protein] reductase [NADH] (Mycobacterium tuberculosis, UniProt P9WGR1); assay: Binding affinity to wild type Mycobacterium tuberculosis InhA assessed as inhibition constant for formation of enzyme-inhibitor complex in presence of NADH and DD-CoA by spectrophotometry based analysis
T1 sequence (P9WGR1 whole entry): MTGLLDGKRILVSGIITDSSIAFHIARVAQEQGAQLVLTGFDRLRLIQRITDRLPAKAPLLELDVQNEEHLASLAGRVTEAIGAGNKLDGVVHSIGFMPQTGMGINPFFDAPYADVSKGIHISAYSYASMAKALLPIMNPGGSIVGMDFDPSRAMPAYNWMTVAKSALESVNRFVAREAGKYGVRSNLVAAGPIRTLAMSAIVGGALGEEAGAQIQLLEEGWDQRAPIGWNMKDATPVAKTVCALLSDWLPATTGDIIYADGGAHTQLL

[2] = tested on: Mycobacterium tuberculosis; assay: Antibacterial activity against pan-sensitive Mycobacterium tuberculosis H37Rv ATCC 27294 measured after 7 days by resazurin dye based assay; assay type: functional; details: H37Rv ATCC 27294, 168 h, time 7 day
How it was run: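 Resazurin reduction microplate assay (REMA) in Middlebrook 7H9 broth with 10% ADC and 5% DMSO. Compounds come from 2 mg/mL DMSO stocks and are 2-fold serially diluted, top concentration 0.08–40 μg/mL depending on solubility. MIC is the lowest concentration preventing the blue-to-pink colour change. Three independent experiments; the reported value is the modal or the highest value.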

[3] = molecular target: T1, Enoyl-[acyl-carrier-protein] reductase [NADH]; assay: Binding affinity to Mycobacterium tuberculosis H37Rv InhA assessed as dissociation constant in presence of NADH, octenoyl-CoA and KatG
[4] = molecular target: T1, Enoyl-[acyl-carrier-protein] reductase [NADH]; assay: Binding affinity to wild type Mycobacterium tuberculosis InhA assessed as inhibition constant in presence of NADH, DD-CoA by spectrophotometry based analysis
[5] = tested on: Mycobacterium tuberculosis; assay: Antibacterial activity against Mycobacterium tuberculosis H37Rv ATCC 27294 infected in CF-1 mouse assessed as reversal of bacterial growth in spleen at 150 uM/kg, po administered daily for 14 days starting from 7 days post infection; assay type: functional, organism-based; details: time 14.0 day
How it was run: (§1)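 Lung and spleen homogenates plated for CFU counts and compared with vehicle and early-control groups.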

[6] = tested on: Mycobacterium tuberculosis; assay: Bactericidal activity in Mycobacterium tuberculosis H37Rv ATCC 27294 infected in CF-1 mouse assessed as reduction in bacterial growth in lungs at 150 uM/kg, po administered daily for 14 days starting from 7 days post infection; assay type: functional, organism-based; details: time 14.0 day; how it was run: as §1
[7] = tested on: Mycobacterium tuberculosis; assay: Antibacterial activity against MDR Mycobacterium tuberculosis clinical isolate PE-003 measured after 7 days by resazurin dye based assay; assay type: functional; details: PE-003, 168 h, time 7 day
[8] = molecular target: T2, Enoyl-[acyl-carrier-protein] reductase [NADH] (Mycobacterium tuberculosis) (UniProt P9WGR1); assay: Binding affinity to recombinant Mycobacterium tuberculosis InhA assessed as change in entropy at 2 mM in presence of NADH by Spectrofluorophotometry
T2 sequence (whole entry): T1 sequence (P9WGR1 whole entry)

[9] = molecular target: T2, Enoyl-[acyl-carrier-protein] reductase [NADH] (Mycobacterium tuberculosis); assay: Binding affinity to recombinant Mycobacterium tuberculosis InhA assessed as change in enthalpy at 2 mM in presence of NADH by Spectrofluorophotometry
[10] = molecular target: T2, Enoyl-[acyl-carrier-protein] reductase [NADH] (Mycobacterium tuberculosis); assay: Binding affinity to recombinant Mycobacterium tuberculosis InhA assessed as gibbs free energy change at 2 mM in presence of NADH by Spectrofluorophotometry

SMILES | Ki [1] [nM] | MIC [2] [µM] | Kd [3] [nM] | Ki [4] [nM] | Activity [5] | Activity [6] | MIC [7] | deltaS [8] [cal/mol/K] | deltaH [9] [kcal/mol] | deltaG [10] [kcal/mol]
NNC(=O)c1ccncc1 [ISONIAZID] | 16 | 2.3 (≈ 0.315 µg/mL) | < 0.4 | 0.75 | Active | Active |  |  |  | 
CCOC(=O)c1ccc2nc(C)cc(Nc3ccc(N4CCCCC4)cc3)c2c1 |  | 12.8 (≈ 4.99 µg/mL) |  |  |  |  | 2.5 µg/mL and 6.4 µM | -54.5 | -23.3 | -7.1
